This passage reports MIC and MEC results from ChEMBL document CHEMBL1158173, “Carbodithioic acid esters of fluoxetine, a novel class of dual-function spermicides” (2008).

Holding throughout (assay type): functional
In assay [1] the test system is Candida parapsilosis. Briefly: (§1) Antifungal activity against Candida parapsilosis ATCC 22019 after 48 hrs by broth microdilution technique. The following applies: Lodderomyces parapsilosis, ATCC 22019, 48 h.
The test system of assay [2] is Aspergillus fumigatus. Kind of assay: Antifungal activity against Aspergillus fumigatus after 48 hrs by broth microdilution technique.
The subject of assay [3] is Candida parapsilosis. Described as §1. As to conditions: Lodderomyces parapsilosis, ATCC 22019, 48 h. The source holds these as a separate data set.
For assay [4], the system named is Candida albicans. Kind of assay: Antifungal activity against Candida albicans ATCC 6019 after 48 hrs by broth microdilution technique. The following applies: ATCC 6019, 48 h.
In assay [5] the test system is Candida albicans. Briefly: Antifungal activity against Candida albicans ATCC 10453 after 48 hrs by broth microdilution technique. The following applies: ATCC 10453, 48 h. A general note: Broth dilution looks for growth in wells or tubes with falling amounts of substance.
In assay [6] the test system is Trichomonas vaginalis. Kind of assay: Antitrichomonas activity against Trichomonas vaginalis after 48 hrs by trypan blue staining. Put shortly: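 Trichomonas vaginalis was grown in TYM medium and used in log phase, one day after routine subculture. Compounds in DMSO stock were serially diluted in TYM medium, with DMSO/TYM as vehicle control. Wells received 5 × 10³ trophozoites and were incubated anaerobically at 37 °C. Viability was scored daily by trypan blue and cell counts, and MIC was read at 48 h. Finer dilutions were then retested, and the final MIC was taken from a concentration versus viable-trophozoite-number curve.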

Assay [7] concerns Cryptococcus neoformans. Briefly: Antifungal activity against Cryptococcus neoformans after 48 hrs by broth microdilution technique.
In assay [8] the test system is Candida albicans. Kind of assay: Antifungal activity against Candida albicans after 48 hrs by broth microdilution technique.
The subject of assay [9] is Candida albicans. Briefly: Antifungal activity against Candida albicans MTCC 1346 after 48 hrs by broth microdilution technique. As to conditions: MTCC 1346, 48 h.
For assay [10], the system named is Candida albicans. Briefly: Antifungal activity against Candida albicans ATCC 66027 after 48 hrs by broth microdilution technique. As to conditions: ATCC 66027, 48 h.
Assay [11] has as its system Pichia kudriavzevii. Kind of assay: Antifungal activity against Candida krusei ATCC 6258 after 48 hrs by broth microdilution technique. The following applies: ATCC 6258, 48 h.
Assay [12] in a line: Spermicidal activity in liquefied human semen assessed as drug level required to kill 100% sperm in 20 seconds.
Assay [13] has as its system Sporothrix schenckii. Kind of assay: Antifungal activity against Sporothrix schenckii after 48 hrs by broth microdilution technique.
Assay [14] deals with Candida albicans. Briefly: Antifungal activity against Candida albicans ATCC 10231 after 48 hrs by broth microdilution technique. As to conditions: ATCC 10231, 48 h.
The subject of assay [15] is Trichophyton mentagrophytes. Briefly: Antifungal activity against Trichophyton mentagrophytes after 48 hrs by broth microdilution technique.
Assay [16] has as its system Candida albicans. Kind of assay: Antifungal activity against Candida albicans MTCC 183 after 48 hrs by broth microdilution technique. The following applies: MTCC 183, 48 h.

Structures are written as SMILES. Converted amounts (≈) assume the structure as drawn.

`CN(CCC(Oc1ccc(C(F)(F)F)cc1)c1ccccc1)C(=S)SCCN1CCCC1` (stereo not given): the MIC in [1] was 3.12 µg/mL (≈ 6.47 µM); in [2], 12.5 µg/mL (≈ 25.9 µM); in assay [3] it was 3.12 µg/mL (≈ 6.46 µM); in [4] it was 6.25 µg/mL (≈ 12.9 µM); in assay [5], 6.25 µg/mL (≈ 12.9 µM); in assay [6], 14 µg/mL (≈ 29 µM). The minimal inhibitory concentration (MIC) in assay [7] is 3.12 µg/mL (≈ 6.46 µM); in assay [8], 6.25 µg/mL (≈ 12.9 µM); in assay [9], 6.25 µg/mL (≈ 12.9 µM); in assay [10], 6.25 µg/mL (≈ 12.9 µM); in [11] it was 6.25 µg/mL (≈ 12.9 µM); in assay [13] it was 25 µg/mL (≈ 51.8 µM). Besides, the minimal inhibitory concentration (MIC) in assay [14] was found to be 6.25 µg/mL (≈ 12.9 µM); in [15], 12.5 µg/mL (≈ 25.9 µM); in assay [16], 3.12 µg/mL (≈ 6.47 µM). Besides, the MEC in assay [12] was found to be 0.05%.

Take `OC(Cn1cncn1)(Cn1cncn1)c1ccc(F)cc1F` [FLUCONAZOLE]: the minimal inhibitory concentration (MIC) in [1] was found to be 1 µg/mL (≈ 3.27 µM); in assay [4] it was 0.25 µg/mL (≈ 0.816 µM); in assay [5] it was 1 µg/mL (≈ 3.27 µM); in assay [8] it was 0.5 µg/mL (≈ 1.63 µM); in assay [9], 2 µg/mL (≈ 6.53 µM); in assay [10] it was 0.25 µg/mL (≈ 0.816 µM). Moreover, the MIC was 4 µg/mL (≈ 13.1 µM) in assay [11], 1 µg/mL (≈ 3.27 µM) in assay [14] and 0.5 µg/mL (≈ 1.63 µM) in assay [16].

By MIC is commonly meant the smallest concentration in the dilution series that meets the test's criterion for growth inhibition.
